MC4R antagonist: MC4R antagonists of cAMP signaling, primary screen, cell-based, TR-FRET, antagonist arm of biased-ligand search. Melanocortin receptor 4 (Homo sapiens), P32245. AID 540295, 2011. inhibition, % at 6.5 µM. MC4R-expressing cells, MTII-stimulated cAMP, LANCE TR-FRET. actives 0.48% (n = 360,000);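 active means inhibition above its plate's cutoff, the mean of tested wells on that plate plus 3 SD, cut at about 29% in these data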;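 further: 0% = Melanotan II alone and 100% = Melanotan II plus saturating MCL0020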
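Material: human MC4R-expressing U2OS cells. Probe or stimulus: Melanotan II challenge. Dosing: 6.5 µM single dose. Times: 30-min compound, 1-h challenge, 1-h detection, room temperature. Technique: TR-FRET with Eu-cAMP and labeled anti-cAMP, 671 nm. Replication: singlicate.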
bovine MsrA act: bovine MsrA enzyme activators, primary screen, biochemical, absorbance, HTS. Methionine sulfoxide reductase A (Bos taurus). purified bovine MsrA, absorbance read-out. activation, % at 10.6 µM. actives 0.3% (n = 360,000); in the data active means activation above about 7.5%;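 further: 0% = vehicle and 100% = reference activator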
MC4R ag barr: MC4R agonists recruiting beta-arrestin, primary screen, cell-based, luminescence, agonist arm of biased-ligand search | U2OS MC4R beta-arrestin complementation; percent of melanotan II response, DMSO zero | Melanocortin receptor 4 (Homo sapiens), P32245 | actives 0.98% (n = 360,000) | AID 540308, 2011 | activation, % at 8.9 µM;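 active means activation above a per-plate cutoff, the mean activation of sample wells on that plate plus 3 SD, cut at about 8% in these data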
MsrA inhibitor: bovine MsrA enzyme inhibitors, primary screen, biochemical, absorbance, HTS | Methionine sulfoxide reductase A (Bos taurus) | purified bovine MsrA, absorbance read-out | inhibition, % at 15.5 µM | actives 0.75% (n = 360,000); in the data active means inhibition above about 4.5%;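 further: 0% = vehicle wells with enzyme and 100% = reference inhibitor wells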
MC4R barr conf: MC4R beta-arrestin agonists, retest, confirmation, cell-based, luminescence, U2OS. activation, % at 8.9 µM. U2OS MC4R beta-arrestin recruitment; scaled DMSO 0%, Melanotan II 100%. actives 31% (n = 2,400). shares compounds with MC4R ag barr;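 active means mean activation across replicates above the hit cutoff set in the earlier primary screen, cut at about 8% in these data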
MOR-DOR barr ag: agonists of MOR-DOR heterodimerization, counter-screen for MC4R biased agonist project, cell-based, luminescence. shares compounds with MC4R ag barr. U2OS PathHunter beta-arrestin, beta-gal luminescence; percent of deltorphin B response, DMSO zero. activation, % at 9.2 µM. actives 5.8% (n = 2,400);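 active means mean activation across replicates exceeds the hit threshold derived in the earlier primary screen, cut at about 18% in these data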;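 further: 100% = deltorphin B at 0.9 µM final and 0% = DMSO alone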
Numbers without * were called inactive; . = not tested or not shown. The list is not random: actives were taken first. Their share in the collection is about 2.3%.

SMILES	MC4R antagonist	bovine MsrA act	MC4R ag barr	MsrA inhibitor	MC4R barr conf	MOR-DOR barr ag
CCOC(=O)C1=CN(Cc2cccc(F)c2)S(=O)(=O)NC1CCc1ccccc1 (stereo unspecified)	4.6	1.2	2.2	-0.6	.	.
Cc1ccc(C(=O)NCCNc2nc3cc(C)c(C)cc3cc2C)cc1	-3.9	-3.3	15.0*	0.7	19.8*	4.4
COC(=O)c1cc(OC)c(OC)cc1NC(=O)Nc1ccc(OC)cc1	8.8	-3.7	14.2*	-0.1	-0.7	2.3
CC(=O)Nc1cc(-c2cccc(C(=O)N(C)C)c2)cn2c(-c3ccc(C(C)=O)cc3)cnc12	20.9	-3.3	11.2*	1.2	6.3	0.7
O=C(/C=C/c1c(Cl)nc2ccccn12)N1CCN(c2ccccc2F)CC1	9.8	-1.5	0.7	1.8	.	.
Cc1ccc(-c2csc3nc4c5ccccc5c(NCCCN(C)C)nn4c(=O)c23)cc1	-0.1	-3.2	13.4*	-0.1	32.7*	9.3
COc1ccc2sc(N(CCCN(C)C)C(=O)c3nc4ccccc4s3)nc2c1	-9.8	-3.9	12.4*	-1.3	8.3*	9.5
Cc1cc(-n2nnc3ccccc32)nc2ccccc12	-2.8	-9.9	18.0*	0.9	-0.6	2.3
CCc1cc(C(=O)Cc2cnn(-c3ccccc3)c2)c(O)cc1O	-7.1	-10.5	22.0*	1.7	7.7	5.1
CC(=O)Nc1cc(-c2cccc(N)c2)cn2c(-c3ccccc3)cnc12	17.7	-2.5	12.1*	-0.2	1.8	2.5
CCCCCCCCCCCCCCCC[n+]1cccc2ccccc21	-8.3	-9.8	18.4*	-1.5	34.3*	22.8*
CN(CC(=O)Nc1ccccc1Br)C(=O)c1ccccc1Cc1ccccc1	5.1	-0.5	-0.3	-1.2	.	.
CCOc1ccc(-c2nnc(-c3cccs3)o2)cc1	2.1	-0.8	3.1	0.0	.	.
CCC(=O)N1CCc2cc(Br)cc(S(=O)(=O)NCc3ccco3)c21	-0.5	-9.0	-0.5	.	.	.
Cc1c(C#N)c(N=CN(C)C)c(C(=O)c2ccc(Br)cc2)n1-c1ccccc1	15.7	0.5	-0.9	1.6	.	.
N#C/C(=C/c1ccc(-c2ccc([N+](=O)[O-])cc2)o1)c1nnc(N2CCOCC2)n1-c1ccccc1	-0.6	-5.8	-1.6	-0.4	.	.
Cc1ccc(OCC(=O)NCCN2CCOCC2)cc1C	7.7	-1.7	-0.7	0.2	.	.
O=C(NN=Cc1ccc2c(c1)OCO2)c1ccccc1	-3.7	-9.9	-1.9	3.6	.	.
COC(=O)c1sc2nc(C)nc(SCC(=O)Nc3sccc3C(N)=O)c2c1C	-0.1	-7.6	19.3*	-0.3	8.1	5.3
CCn1c2ccccc2c2cc(NC(=O)CSc3nnc(-c4ccc(OC)cc4)n3N)ccc21	-1.3	-4.7	20.6*	1.2	11.5*	19.6*
Cc1ccc(NC(=O)C2CCN(S(=O)(=O)c3ccc(Cl)c(C(F)(F)F)c3)CC2)nc1	1.5	0.6	9.9*	0.6	1.9	7.4
CN(C)S(=O)(=O)n1cc(/C=C(\NC(=O)c2ccccc2F)C(=O)NCCN2CCOCC2)c2ccccc21	0.8	-5.8	-1.1	1.1	.	.
Cc1cc(C)nc(Nc2nc(C(N)Cc3ccc(C(F)(F)F)cc3)cs2)n1 (stereo unspecified)	-7.3	2.6	10.5*	-0.5	25.7*	10.1
Cc1ccc2[nH]c(O)c(N=NC(=O)C3CC3c3ccccc3)c2c1Br (stereo unspecified)	8.4	-2.7	17.9*	0.6	3.3	1.7
O=C(Nc1ccc(C(=O)O)cc1)/C(=C\c1ccco1)NC(=O)c1ccccc1	0.5	-4.8	-2.5	3.4	.	.

From PubChem BioAssay
